Columns and labels:
[1] = biological target: C-C chemokine receptor type 8 (Homo sapiens, UniProt P51685); experiment: (§1) Antagonist activity at human CCR8 expressed in CHOK1 cells assessed as inhibition in CCL1-induced beta-arrestin 2 recruitment at 20 uM incubated for 30 mins followed by CCL1 addition and measured after 90 or 180 mins by pathhunter beta-arrestin assay relative to control; assay type: cell-based
Procedure, shortened: (§2)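 PathHunter beta-arrestin recruitment, antagonist mode, run at DiscoverX. Cells seeded and held at 37 °C, then preincubated with test sample for 30 min at 37 °C or room temperature (1% vehicle). Agonist then added at EC80 for 90 or 180 min. IC50 comes from concentration–response runs in the same format.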

[2] = biological target: C-X-C chemokine receptor type 4 (Homo sapiens) (UniProt P61073); experiment: Antagonist activity at human Gi/o-coupled CXCR4 expressed in mouse C2C12 cells assessed as inhibition in CXCL12-induced beta-arrestin 2 recruitment at 20 uM incubated for 30 mins followed by CXCL12 addition and measured after 90 or 180 mins by pathhunter beta-arrestin assay relative to control; assay type: cell-based; procedure, shortened: as §2
C-X-C chemokine receptor type 4 (Homo sapiens), sequence (P61073 whole entry): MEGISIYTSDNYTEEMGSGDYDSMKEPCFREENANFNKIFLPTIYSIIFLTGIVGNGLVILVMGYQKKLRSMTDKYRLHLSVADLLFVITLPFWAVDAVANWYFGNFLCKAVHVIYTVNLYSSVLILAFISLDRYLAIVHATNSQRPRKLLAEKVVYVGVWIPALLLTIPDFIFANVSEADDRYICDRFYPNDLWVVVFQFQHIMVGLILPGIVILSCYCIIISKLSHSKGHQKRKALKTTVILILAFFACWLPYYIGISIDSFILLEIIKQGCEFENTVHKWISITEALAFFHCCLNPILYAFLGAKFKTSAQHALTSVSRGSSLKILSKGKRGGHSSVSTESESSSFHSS

[3] = biological target: T1, Glucose-dependent insulinotropic receptor (Homo sapiens) (UniProt Q8TDV5); experiment: Antagonist activity at human GPR119 assessed as inhibition in oleoylethanolamide-induced beta-arrestin 2 recruitment at 20 uM incubated for 30 mins followed by oleoylethanolamide addition and measured after 90 or 180 mins by pathhunter beta-arrestin assay relative to control; procedure, shortened: as §2
T1 sequence (whole entry): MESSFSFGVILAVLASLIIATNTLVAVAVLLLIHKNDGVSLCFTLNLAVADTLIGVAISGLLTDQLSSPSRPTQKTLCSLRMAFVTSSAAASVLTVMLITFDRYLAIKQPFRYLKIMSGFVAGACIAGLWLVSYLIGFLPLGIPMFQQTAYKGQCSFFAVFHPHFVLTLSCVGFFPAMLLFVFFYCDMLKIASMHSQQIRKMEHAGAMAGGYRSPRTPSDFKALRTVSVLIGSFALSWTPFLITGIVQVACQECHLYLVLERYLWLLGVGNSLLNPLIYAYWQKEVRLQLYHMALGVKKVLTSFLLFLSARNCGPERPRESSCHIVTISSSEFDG

[4] = biological target: T2, Neuropeptide S receptor (Homo sapiens) (UniProt Q6W5P4); experiment: as §1, with “Gq-coupled NPSR1b” for “CCR8”, “human U2OS” for “CHOK1”, “neuropeptide S-induced” for “CCL1-induced”, “neuropeptide S” for “CCL1”; assay type: cell-based; procedure, shortened: as §2
T2 sequence (whole entry): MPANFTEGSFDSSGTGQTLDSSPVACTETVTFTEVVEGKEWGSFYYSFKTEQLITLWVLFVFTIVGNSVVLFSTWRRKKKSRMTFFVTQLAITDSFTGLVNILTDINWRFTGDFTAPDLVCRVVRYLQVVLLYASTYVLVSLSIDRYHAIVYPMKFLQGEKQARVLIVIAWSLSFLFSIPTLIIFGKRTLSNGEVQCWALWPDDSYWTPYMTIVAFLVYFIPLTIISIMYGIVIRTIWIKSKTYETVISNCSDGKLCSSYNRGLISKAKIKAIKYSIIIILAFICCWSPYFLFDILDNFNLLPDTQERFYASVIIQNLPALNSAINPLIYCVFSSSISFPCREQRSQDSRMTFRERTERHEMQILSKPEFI

Prostacyclin receptor = Prostacyclin receptor (Homo sapiens, UniProt P43119); experiment: Antagonist activity at human Gs-coupled PTGIR assessed as inhibition in beraprost-induced beta-arrestin 2 recruitment at 20 uM incubated for 30 mins followed by beraprost- addition and measured after 90 or 180 mins by pathhunter beta-arrestin assay relative to control; procedure, shortened: as §2
Prostacyclin receptor, sequence (P43119 whole entry): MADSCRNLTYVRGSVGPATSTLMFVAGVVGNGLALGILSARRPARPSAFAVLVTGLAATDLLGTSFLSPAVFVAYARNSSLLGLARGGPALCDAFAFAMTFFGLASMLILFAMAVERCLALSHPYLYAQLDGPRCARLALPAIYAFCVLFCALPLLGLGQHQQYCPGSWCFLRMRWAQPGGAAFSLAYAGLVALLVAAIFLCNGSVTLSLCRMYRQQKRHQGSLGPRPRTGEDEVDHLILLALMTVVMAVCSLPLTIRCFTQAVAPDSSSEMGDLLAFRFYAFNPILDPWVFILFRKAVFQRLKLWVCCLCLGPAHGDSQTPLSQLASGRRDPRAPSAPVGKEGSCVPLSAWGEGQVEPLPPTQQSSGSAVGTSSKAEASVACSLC

[5] = biological target: T3, Muscarinic acetylcholine receptor M4 (Homo sapiens, UniProt P08173); experiment: Antagonist activity at human Gs/Gi/o-coupled CHRM4 expressed in CHOK1 cells assessed as inhibition in acetylcholine-induced beta-arrestin 2 recruitment incubated for 30 mins followed by acetylcholine addition and measured after 90 or 180 mins by pathhunter beta-arrestin assay; assay type: cell-based
T3 sequence (P08173 whole entry): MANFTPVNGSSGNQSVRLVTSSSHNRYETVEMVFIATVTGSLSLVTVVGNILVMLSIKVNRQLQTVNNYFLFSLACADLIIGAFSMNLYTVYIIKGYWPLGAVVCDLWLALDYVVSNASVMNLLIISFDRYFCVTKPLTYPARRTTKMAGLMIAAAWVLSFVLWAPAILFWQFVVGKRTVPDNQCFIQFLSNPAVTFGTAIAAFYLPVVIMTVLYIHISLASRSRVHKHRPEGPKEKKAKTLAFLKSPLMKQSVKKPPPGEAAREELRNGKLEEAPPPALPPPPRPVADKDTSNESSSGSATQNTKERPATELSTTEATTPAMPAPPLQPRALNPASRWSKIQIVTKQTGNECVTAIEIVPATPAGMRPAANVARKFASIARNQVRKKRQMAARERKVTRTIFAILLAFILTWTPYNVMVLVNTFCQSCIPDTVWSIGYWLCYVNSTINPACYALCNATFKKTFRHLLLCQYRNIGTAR
Procedure, shortened: as §2, with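 “min. […]” for “min.”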

[6] = Stability of compound in pH 4.88 HCl aqueous solution assessed as parent compound remaining at 0.026 mmol measured after 24 hrs; assay type: physicochemical; conditions: read-out: Stability
Procedure, shortened: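 Acid stability: compound held 24 h at 37 °C in acidic aqueous media at pH 2.0 or pH 4.88. Percent recovery of parent compound was measured.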

[7] = Toxicity in C57BL/6J mouse assessed as induction of behavioral changes at 60 nmol, icv; conditions: in vivo, icv_or_intrathecal
[8] = biological target: Histamine H1 receptor (Homo sapiens) (UniProt P35367); conditions: at 20 µM
Histamine H1 receptor (Homo sapiens), sequence (P35367 whole entry): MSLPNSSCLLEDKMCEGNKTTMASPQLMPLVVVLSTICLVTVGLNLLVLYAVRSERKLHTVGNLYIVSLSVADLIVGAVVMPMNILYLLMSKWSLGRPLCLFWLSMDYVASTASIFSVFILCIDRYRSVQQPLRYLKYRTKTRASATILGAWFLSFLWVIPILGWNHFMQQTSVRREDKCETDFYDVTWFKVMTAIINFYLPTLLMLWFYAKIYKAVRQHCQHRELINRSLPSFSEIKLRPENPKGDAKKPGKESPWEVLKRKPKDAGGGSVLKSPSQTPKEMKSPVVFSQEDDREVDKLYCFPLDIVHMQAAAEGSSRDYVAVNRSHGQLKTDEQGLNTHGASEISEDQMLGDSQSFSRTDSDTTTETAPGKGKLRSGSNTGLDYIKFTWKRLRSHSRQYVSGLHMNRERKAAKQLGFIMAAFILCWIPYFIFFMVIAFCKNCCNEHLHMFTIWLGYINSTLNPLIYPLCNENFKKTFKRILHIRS

C-C chemokine receptor type 8, sequence (P51685 whole entry): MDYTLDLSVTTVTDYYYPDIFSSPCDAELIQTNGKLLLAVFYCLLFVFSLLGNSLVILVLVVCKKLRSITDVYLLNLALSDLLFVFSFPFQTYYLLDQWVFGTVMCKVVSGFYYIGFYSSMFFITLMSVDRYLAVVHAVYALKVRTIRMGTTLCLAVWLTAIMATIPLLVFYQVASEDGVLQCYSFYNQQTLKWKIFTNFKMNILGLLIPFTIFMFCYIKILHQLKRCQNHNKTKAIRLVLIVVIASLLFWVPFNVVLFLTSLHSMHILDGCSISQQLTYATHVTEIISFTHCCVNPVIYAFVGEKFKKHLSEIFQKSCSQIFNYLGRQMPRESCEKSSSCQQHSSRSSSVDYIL

inhibition [1]: 59%
inhibition [2]: 34%
inhibition [3]: 30%
inhibition [4]: 30%
inhibition (Prostacyclin receptor): 75%
IC50 [5]: 12.5 µM
remaining at 24 h, 0.026 mmol [6]: 99.2%
inhibition [8]: 17%
Structure (SMILES): CC[C@@]12CCCN3CCc4c([nH]c5ccccc45)[C@]31N(Cc1cn(Cc3ccccc3)nn1)C(=O)C2
Activity [7]: Non-Toxic

Source: ChEMBL document CHEMBL4342456, “Preventing Morphine-Seeking Behavior through the Re-Engineering of Vincamine's Biological Activity” (J Med Chem, 2020)
